# T cruzi repl: T. cruzi replication inhibition | T. cruzi beta-gal in NIH3T3, luminescence, 90 h | inhibition, % (no concentration beside the values) | 1.4% of 300,000 active;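 active = mean inhibition across valid replicates above about 55%, limit read from the data; inconclusive = mean below that limit but half or more replicates reach it; inactive = mean below it, under half of replicates reach it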;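 note: signal also drops with host cell toxicity which is not excluded here; higher percent means less beta-gal luminescence so fewer parasites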
#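 Material: NIH/3T3 host cells with β-galactosidase reporter T. cruzi; Input: 5,000 host fibroblasts per well; Medium: DMEM, 2% fetal bovine serum; Compound: 50 nL DMSO compound solution per well; Schedule: 3 h host attachment, then at least 90 h co-culture; Detection: luminescent β-galactosidase signal after 60 min lysis.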
# HSF-1 act: increases HSF-1 driven luciferase reporter signal. NIH3T3-HGL HSF-1 luciferase reporter, MG132, 8 h; 100% = twice DMSO control signal. activation, % at 9 µM. 1.7% of 300,000 active. AID 504408;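 active = mean replicate activation of at least 50% with a set share of replicates each reaching 50%; inconclusive = only one of those two conditions met; inactive = mean below 50% and too few replicates reaching it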
# HSF1 inh: HSF1 inhibition. AID 2098. 0.77% of 300,000 active. NIH3T3-HGL HSE-luciferase, MG132-induced, luminescence 8 h; stronger effect = lower value. activity change, negative = inhibition, % at 7.5 µM (by protocol);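 active = more than half of replicate wells show activity change below -50%, luminescence cut by over half; inconclusive = some wells, but at most half, below -50%; inactive = no replicate well below -50%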;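 note: luciferase reports HSF-1 transcriptional activity via heat shock element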
# HIF activator: HIF pathway transcriptional activation. U2OS HRE-luciferase reporter, luminescence; normalized: DMSO 0%, desferrioxamine 100%. AID 1910. 0.32% of 300,000 active. activation, % at 7.5 µM (by protocol);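 active = mean activation of at least 10% of the iron chelator positive control signal, with at least half of replicates also reaching 10%; inconclusive = mean and replicate majority disagree about reaching 10%; inactive = mean and most replicates under 10%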
# Calb FLC: affects C. albicans growth with fluconazole; growth inhibition, % (no concentration beside the values); C. albicans CaCi-2 + fluconazole, Alamar Blue growth, 48 h; 0.57% of 300,000 active;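 active = growth inhibition above about 58% in most replicates, limit read from the data, passing the limit was not always enough; inconclusive = exactly half the replicates above a set limit; inactive = most replicates below a set limit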;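 note: all wells also contain fluconazole at 8 µg/ml as a sub-toxic cotreatment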
# Numbers stand for hits; 0 = inactive; ? = inconclusive; - = no result given. The list is not random: actives were taken first. Their share in the collection is about 4.4%.
SMILES,T cruzi repl,HSF-1 act,HSF1 inh,HIF activator,Calb FLC
NNC(=O)c1cc2c(s1)-c1cc(Cl)ccc1SC2,0,0,0,0,0
CC(=O)c1c(C)oc2ccc(NS(=O)(=O)c3ccc(C)cc3)cc12,0,0,0,0,0
c1coc(-c2nc3nc4ccccc4nc3n2CC2CCCO2)c1 (stereo not given),0,56,0,0,0
O=C(/C=C/c1ccc(Cl)cc1Cl)N(Cc1ccccc1)C1CCS(=O)(=O)C1 (stereo not given),0,52,0,0,0
O=C(N/C(=C\c1ccc2c(c1)OCO2)C(=O)N1CCOCC1)c1ccccc1Br,0,0,0,0,0
C=C(C)CN(CC)c1nc(N)c2c(N)nc3c(c2c1C#N)CC(=O)N3C12CC3CC(CC(C3)C1)C2,57,55,0,0,0
CCOc1ccc(-c2nc(CSc3nnc(N)s3)cs2)cc1OC,0,0,0,0,0
CC1(C)CC2CC(C)(CN2C(=O)c2cc(-c3ccccc3)on2)C1 (stereo not given),0,0,0,0,0
O=C(CNc1cc(S(=O)(=O)N2CCOCC2)ccc1N1CCCC1)N1CCc2ccccc21,0,0,0,0,0
Cc1ccc(/C(C#N)=C\c2ccc(N3CCOCC3)o2)cc1,58,76,0,0,0
COc1cccc(OCc2cc(/C=N/Nc3ccc(C(=O)O)cc3)ccc2OC)c1,0,0,-73,0,0
CC(=O)N1CCN(Cc2nc(-c3cccc(Cl)c3)no2)CC1,0,0,0,0,0
CCC(C)(C)NC(=O)C(c1cccc(OC)c1OC)N(Cc1ccc(OC)cc1)C(=O)CCC(=O)Nc1cc(C)on1 (stereo not given),0,60,0,0,0
Cc1ccc(SCCC(=O)N2CCC(C)CC2)cc1,0,58,0,0,0
CCC1(c2ccccc2)NC(=S)N(c2ccc(C)cc2)N1 (stereo not given),0,0,0,0,106
CC(=O)C1=C(C)NC2(O)c3ccccc3C(=O)C12O (stereo not given),0,61.6,0,0,?
Cn1c(SCC(=O)Nc2ccc(N3CCOCC3)cc2)nnc1-c1ccccc1F,0,0,0,0,0
Cc1nc2ccc(NC(=O)c3ccc([N+](=O)[O-])cc3[N+](=O)[O-])cc2s1,79.4,0,0,0,0
O=C(Nc1cccnc1Cl)c1cccc(S(=O)(=O)N2CCOCC2)c1,0,0,0,0,0
COc1cc2c(cc1OC)CN(S(=O)(=O)c1cccc(F)c1)CC2,0,0,0,0,0
CC(=O)N1CCC(=NNc2nc3ccccc3[nH]2)CC1,0,0,0,22,0
O=C(N/N=C/c1ccc([N+](=O)[O-])o1)C1CC1,73,0,0,0,0
CCCCCN1CC(=O)N2[C@@H](Cc3c([nH]c4ccccc34)C2(C)C)C1=O,0,0,0,0,0
CCN(CC)c1ccc2cc(S(=O)(=O)c3ccc(C)cc3)c(=O)oc2c1,0,0,0,0,101
CCOC(=O)C1=C(C)NC(C)=C(C(=O)OCC)C1/C=C/c1ccccc1OC,0,67,0,0,0
SMILES,T cruzi repl,HSF-1 act,HSF1 inh,HIF activator,Calb FLC
COc1ccc(CNCCC(c2ccc(OC(C)C)cc2)C(C)C)cc1OC (stereo not given),73,0,0,0,0
C=CCN1/C(=C2/SC(=S)N(C)C2=O)Sc2ccccc21,0,0,0,0,0
Cn1nc([N+](=O)[O-])nc1Oc1ccccc1F,74,0,0,0,0
COc1cc(/C=C/C(=O)NC(C)C2CC3CCC2C3)cc(OC)c1OC (stereo not given),0,0,-88,0,0
N#Cc1ccccc1S(=O)(=O)N1CCN(C(=O)C2CCC2)CC1,0,0,0,0,0
NC(=Nc1nc(-c2ccccn2)cc2ccccc12)c1ccccn1,-,57,57,-,-
O=C1CC(Sc2nnnn2-c2ccccc2)C(=O)N1c1cccc(Cl)c1 (stereo not given),0,0,0,0,0
Cc1ccnc(Sc2ccc([N+](=O)[O-])cc2[N+](=O)[O-])n1,0,130.9,0,0,97.6
O=C(NCCCCc1ccccc1)c1cc([N+](=O)[O-])cc([N+](=O)[O-])c1,63.0,0,0,0,0
O=C(NCCCN1CCN(CCCNC(=O)c2cccc([N+](=O)[O-])c2)CC1)c1cccc([N+](=O)[O-])c1,56.0,0,0,0,?
COc1ccc(/C=N/NS(=O)(=O)c2ccccc2)cc1OC(=O)c1ccc(C)cc1,0,0,0,0,0
COc1ccc(N=Cc2cc(Cc3ccccc3Cl)cc([N+](=O)[O-])c2O)cc1OC,0,0,0,0,?
COc1cccc(N=CC2=C(O)CC(C)(C)CC2=O)c1,0,86.6,0,0,0
COc1ccccc1N1CCN(C2CCCN(C(=O)CCC(C)=O)C2)CC1 (stereo not given),0,0,0,0,0
C=CCOc1ccc(C2C(C(=O)c3ccco3)=C(O)C(=O)N2c2nnc(C)s2)cc1 (stereo not given),0,0,0,0,0
O=C(/C=C/c1ccc(Cl)cc1)N(c1ccccn1)C1CCCCC1,0,0,0,0,0
COc1cc(/C=C(\C#N)C(=O)NC2CCCCC2C)ccc1OS(=O)(=O)c1ccc(C)cc1 (stereo not given),0,64.1,0,0,0
CC(C)CNS(=O)(=O)c1ccc(CCC(=O)N2CCOCC2)cc1,0,0,-72.7,0,-
COc1ccc(NC(=O)c2ccc3ccccc3c2)cc1,0,62,0,0,0
O=C1NC(=O)/C(=C\c2ccc(OCc3cccc(C(=O)O)c3)c(Cl)c2)N1,0,0,-55.5,0,0
COc1cc(C(=O)NC2CCCc3ccccc32)ccc1OCC(=O)Nc1ccc(F)cc1 (stereo not given),0,0,0,0,0
O=C(CCNC(=O)c1ccccc1Cl)Nc1nc(-c2ccc(F)cc2)cs1,0,0,0,0,0
CC(C)C(c1nnnn1C1CCCC1)N1CCN(C(=O)c2ccco2)CC1 (stereo not given),0,-,-,0,0
N#Cc1c(Cl)nsc1NC(=O)c1ccccc1,0,0,0,0,106
CCN(CC(=O)Nc1cccc(OC)c1)CC(=O)Nc1ccc(Br)c(C)c1,0,55,0,0,0
SMILES,T cruzi repl,HSF-1 act,HSF1 inh,HIF activator,Calb FLC
Cc1cc(C)nc(NS(=O)(=O)c2ccc(NC(=O)c3cccs3)cc2)n1,0,0,0,0,0
OC(CNCCc1ccc(C(F)(F)F)cc1)COc1ccc2ccccc2c1 (stereo not given),0,0,0,0,105
COc1ccccc1OCc1nc2ccccc2[nH]1,0,58.2,0,0,0
CSc1cccc(NC(=S)N(Cc2ccccc2)Cc2cccnc2)c1,82.5,0,0,0,0
CN(C)CCCN(C(=O)c1ccco1)c1nc2ccc(F)cc2s1,0,-,-,-,0
FC(F)(F)c1cccc(NC(=S)Nc2ccc(Cl)c(Cl)c2)c1,0,0,0,0,0
COc1cccc(NC(=S)/C(=C(\[O-])c2cc(C)n(-c3ccccc3F)c2C)[n+]2ccc(N(C)C)cc2)c1,75,0,0,0,0
CCCn1c(N)c(NCCN2CCOCC2)c(=O)[nH]c1=O,0,0,0,0,0
CCN(CC)CCN(C(=O)C1=COCCO1)c1nc2ccc(C)cc2s1,58.9,53.2,0,0,0
O=S(=O)(NCC(c1ccco1)N1CCN(c2ccc(F)cc2)CC1)c1ccc2c(c1)OCCO2 (stereo not given),0,0,0,0,114
O=c1[nH]c2ccc(S(=O)(=O)Nc3ccc(Br)cc3)cc2[nH]1,0,0,0,0,?
